Assay outcomes: PubChem BioAssay, several laboratories
Sampled rows, rich in hits. Any-hit rate of the full collection: about 3.2%.
MEKK3 PB1 HTS – modulators of MEKK3-MEK5 PB1 binding, primary screen, biochemical, wildtype MEKK3, multiplex bead flow cytometry, Alexa488-MEK5; binding response (% of control), % at 10 µM; AID 1529, 2009; bead-based flow cytometry, Alexa488-MEK5 binding to MEKK3; actives lie on both sides; 0 = blocked by unlabeled MEK5, 100 = vehicle; 290,000 compounds, 1.4% hits; Mitogen-activated protein kinase kinase kinase 3 (Homo sapiens), Q99759;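 active = binding response more than 3 SD above or below the average of its plate-row segment, actives on both sides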;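 also: Alexa488 bead fluorescence after subtracting the streptavidin-only scavenger bead signal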
Pemphigus Ab inh – inhibitors of pemphigus antibody binding to DSG3, primary screen, biochemical, bead-based, flow cytometry, scFv-GFP; DSG3-coupled beads, scFv-anti-DSG3-GFP binding; active compounds read low; binding (percent of control), % at 10 µM; 310,000 compounds, 0.48% hits; AID 588358, 2011;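 active = binding more than 3 SD below its plate's average and above zero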;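 also: hits lower antibody fragment binding to DSG3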
MEKK2 WT-MEK5 – modulators of MEK5 binding to wildtype MEKK2, primary screen, biochemical, multiplex bead flow cytometry, Alexa488-MEK5. Mitogen-activated protein kinase kinase kinase 2 (Homo sapiens), Q9Y2U5. Alexa488-MEK5 binding to MEKK2 WT; actives lie on both sides. binding response (% of control), % at 10 µM. 290,000 compounds, 1.1% hits. AID 1531, 2009; in the data active = binding response below about 67% or above about 130%
UBC13 inh – UBC13 polyubiquitin chain formation inhibitors, primary screen, biochemical, TR-FRET, uHTS; inhibition, % at 20 µM; 330,000 compounds, 0.47% hits; AID 485273, 2010; in the data active = inhibition above about 45%, passing the limit was not always enough
Target sequence (P61088 whole entry, looked up): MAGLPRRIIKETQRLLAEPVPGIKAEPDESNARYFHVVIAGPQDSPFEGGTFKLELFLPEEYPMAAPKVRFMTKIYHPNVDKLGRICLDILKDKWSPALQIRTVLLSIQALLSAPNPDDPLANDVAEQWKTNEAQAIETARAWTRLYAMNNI
Apaf-1 inh – inhibitors of human Apaf-1 apoptosome, primary screen, biochemical, DEVD-Rh110 fluorescence, uHTS. AID 489030, 2010. 330,000 compounds, 0.71% hits. inhibition, % at 20 µM. reconstituted apoptosome caspase-3 activity. Apoptotic protease-activating factor 1 (Homo sapiens), O14727; active = inhibition of at least 40% at 20 µM;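 also: plate controls were DMSO wells for no effect and DEVD-CHO caspase inhibitor wells for full effect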
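Material: reconstituted apoptosome with Apaf-1, cytochrome c, caspase-9, procaspase-3, dATP; medium: pH 7.5 Hepes buffer with CHAPS, BSA, DTT; also added: cytochrome c and DEVD-Rh110 substrate; timing: 30 min plus 50 min, RT; signal: Rh110 fluorescence intensity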
MEKK2mut PB1 HTS – MEK5 binding signal on mutant MEKK2 PB1, primary screen, biochemical, multiplex bead flow cytometry, Alexa488-MEK5; 290,000 compounds, 0.35% hits; Alexa488-MEK5 binding to MEKK2 mutant; percent response, % at 10 µM; in the data active = percent response above about 24%, passing the limit was not always enough
The depositor's hits bear a star; nt = no result given; [ ] = dose if it differs, or a comment.

SMILES	MEKK3 PB1 HTS	Pemphigus Ab inh	MEKK2 WT-MEK5	UBC13 inh	Apaf-1 inh	MEKK2mut PB1 HTS
CN(C(=O)CSc1nc2ccccc2o1)C1CCCCC1	nt	99	nt	0	10	nt
COc1cc(OC)c(NC(=O)c2c(-c3ccccc3)noc2C)cc1Cl	100	70*	94	2	6	-6
Nc1nonc1-n1nnc(C(=O)N/N=C/c2ccc(OCc3ccccc3F)cc2)c1CN1CCCCC1	96	-3.4*	93	-16	23	-9
O=[N+]([O-])c1c(Nc2ccccc2)ccc2nonc12	100	nt	99	-15	9	3
CC1CCCN(CCCNC(=O)c2ccc3c(c2)N(Cc2ccccc2F)C(=O)c2ccccc2S3(=O)=O)C1 (stereo not drawn)	111	103	136*	13	14	18
COc1cc(CNCCc2ccc(S(N)(=O)=O)cc2)ccc1OCC(=O)N1CCCCC1	98	92	97	8	-13	2
COc1ccc(/C=C/C(=O)c2cc3cccc(OC)c3oc2=O)cc1	90	100*	88	-8	19	-10
Cc1ccc(C(C)C)cc1NC(=O)Nc1ccc([N+](=O)[O-])cc1	112	93	157*	-6	14	25*
CN(C)CCOc1cc(Cl)cc(Cl)c1	96	97	103	11	-7	-10
CCOC(=O)N1C2c3ccccc3C(c3ccccc32)N1C(=O)OCC	nt	115	nt	nt	nt	nt
CC(C)NC1=C(Cl)C(=O)c2ccccc2C1=O	102	120	100	-368	63*	3
COc1cc(/C=C/C(=O)N2CC(C)OC(C)C2)cc(OC)c1OC (stereo not drawn)	100	100	101	0	1	-1
COc1cccc2cc(C(=O)NCC3CCCO3)c(=O)oc12 (stereo not drawn)	nt	99	nt	1	-5	nt
CCn1c(-c2ccccc2)csc1=Nc1ccc(O)cc1	103	88	99	4	7	10
Cn1cc(C(=O)C(=O)N2CCc3ccccc32)c2ccccc21	101	nt	101	2	6	6
O=C(N/N=C/c1ccncc1)c1cccc(NC(=O)c2ccc(Cl)cc2)c1	54*[inhibitor]	116	66	2	-24	-3
COc1ccc(CN(C)S(=O)(=O)c2c(C)noc2C)cc1OC	nt	109	nt	0	8	nt
CC(C)(C)c1nnc(NC(=O)Nc2ccc(Cl)cc2)s1	98	112	-4.0*	-4	-7	2
CCc1cccc2c(SCC(=O)NCC3CCCO3)nc(-c3ccc(F)cc3)nc12 (stereo not drawn)	101	78*	101	-5	-22	1
Cn1nc2c3cc(F)ccc3n(Cc3ccc(F)cc3)cc-2c1=O	107	98	109	4	1	12
CCC1CCCCN1CCCNC(=O)c1ccc2c(c1)N(Cc1ccc(F)cc1)C(=O)c1ccccc1S2=O (stereo not drawn)	107	112	147*	9	23	10
CCCN(C(=O)c1cccs1)c1nnc(-c2ccncc2)s1	nt	78*	nt	7	6	nt
Cc1ccc(C)c(NC(=S)NC2CC3CCC(C2)N3Cc2ccco2)c1 (stereo not drawn)	97	80*	103	1	-5	3
CCOc1ccccc1-n1c(COc2ccccc2)nnc1SCC(N)=O	91	98	95	4	-7	0
COc1ccccc1NS(=O)(=O)c1ccc(C(=O)N2CCN(c3ccccn3)CC2)cc1	nt	nt	nt	6	-5	nt
O=C1C=C(O)c2c(O)cc(O)c(O)c2C1=O	97	79*	97	22	-3	0
Cc1nccn1CCC(=O)NC1CC(C)(C)Cc2c1cnn2-c1ccccc1 (stereo not drawn)	nt	101	nt	nt	nt	nt
